Source: ChEMBL document CHEMBL4261576, “Conformationally restricted benzothienoazepine respiratory syncytial virus inhibitors: their synthesis, structural analysis and biological activities” (Medchemcomm, 2018)
Where “and” joins values, the source holds several entries; their conditions need not be identical. Identical values can stand only once.

What was measured:
Vasopressin V1a receptor = Vasopressin V1a receptor (Homo sapiens, UniProt P37288); experiment: Displacement of [3H] (Arg8)-vasopressin from human vasopressin V1a receptor expressed in CHO cell membranes after 60 mins
Vasopressin V2 receptor = Vasopressin V2 receptor (Homo sapiens, UniProt P30518); experiment: Displacement of [3H] (Arg8)-vasopressin from human vasopressin V2 receptor expressed in CHO cell membranes after 60 mins
[1] = tested on: Respiratory syncytial virus; experiment: Antiviral activity against RSV B Washington infected in human HEp2 cells assessed as protection against virus-induced cytopathic effect after 6 days by resazurin assay; type: functional, organism-based; conditions: HEp-2, 144 h
Method in brief: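 HEp2 cells seeded at 10^3/well in 5% FBS-DMEM with glutamine and pyruvate one day before infection. RSV B Washington added in serum-free DMEM at final MOI 0.2, with compound added at the same time (0.5% DMSO final). Incubated 6 days at 37°C/5% CO2. Resazurin added for 6 h; fluorescence read at 545 nm ex / 590 nm em. IC50 taken from the concentration-response curve.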

[2] = tested on: Respiratory syncytial virus; experiment: Antiviral activity against RSV A2 infected in human HEp2 cells assessed as protection against virus-induced cytopathic effect after 5 days by resazurin assay; type: functional, organism-based; conditions: A2, HEp-2, 120 h
Method in brief: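 HEp2 cells seeded at 10^3/well in 5% FBS-DMEM with 2 mM L-glutamine and 1 mM sodium pyruvate one day before infection. RSV A2 added in serum-free DMEM at final MOI 1, with compound added at the same time (final DMSO 0.5%). Incubated 5 days at 37°C/5% CO2. Resazurin then added for 6 h; fluorescence read at 545/590 nm. Percent inhibition per well; IC50 taken from the concentration-response curve.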

[3] = tested on: Respiratory syncytial virus; experiment: Antiviral activity against RSV A2 infected in human HEp2 cells assessed as protection against virus-induced cytopathic effect at 0.014 uM after 5 days by resazurin assay relative to control; type: functional

Chain of Vasopressin V1a receptor (P37288 whole entry): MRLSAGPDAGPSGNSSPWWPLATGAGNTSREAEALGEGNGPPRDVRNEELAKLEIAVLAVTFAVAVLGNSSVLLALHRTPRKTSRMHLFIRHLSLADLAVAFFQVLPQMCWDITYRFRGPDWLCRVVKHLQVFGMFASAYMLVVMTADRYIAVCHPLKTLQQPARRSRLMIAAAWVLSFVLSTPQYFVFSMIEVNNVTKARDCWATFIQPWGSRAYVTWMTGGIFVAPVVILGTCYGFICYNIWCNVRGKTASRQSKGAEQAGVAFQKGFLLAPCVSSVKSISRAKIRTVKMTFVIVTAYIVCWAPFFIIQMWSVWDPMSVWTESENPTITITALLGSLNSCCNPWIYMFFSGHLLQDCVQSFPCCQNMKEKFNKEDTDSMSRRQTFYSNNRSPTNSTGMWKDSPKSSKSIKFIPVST
Chain of Vasopressin V2 receptor (P30518 whole entry): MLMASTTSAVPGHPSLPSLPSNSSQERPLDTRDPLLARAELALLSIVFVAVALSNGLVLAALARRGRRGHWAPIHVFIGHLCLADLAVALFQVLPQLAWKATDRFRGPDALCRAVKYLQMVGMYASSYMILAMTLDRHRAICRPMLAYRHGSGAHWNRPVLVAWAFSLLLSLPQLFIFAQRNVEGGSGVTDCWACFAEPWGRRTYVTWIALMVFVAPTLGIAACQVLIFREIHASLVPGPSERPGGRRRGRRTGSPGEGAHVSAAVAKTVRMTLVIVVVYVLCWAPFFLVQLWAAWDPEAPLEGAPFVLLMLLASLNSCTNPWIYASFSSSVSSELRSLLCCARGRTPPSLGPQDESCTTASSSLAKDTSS

| Ki (Vasopressin V1a receptor) | Ki (Vasopressin V2 receptor) | SMILES | IC50 [1] [nM] | IC50 [2] [nM] | Activity [3] [%] |
| --- | --- | --- | --- | --- | --- |
| 70 nM and 620 nM | 640 nM and 4700 nM | Cc1ccccc1C(=O)Nc1ccc(C(=O)N2CCC(=O)N(C)c3cccc(C)c32)cc1 |  |  |  |
|  |  | Cc1cnc(N2CC3(CCOCC3)C2)c(C(=O)Nc2ccc(C(=O)N3CC(C)c4cc(C(=O)Nc5c(C)cccc5F)sc4-c4ccccc43)cc2)c1 (racemic) | 17 | 1.1 |  |
|  |  | Cc1cnc(N2CC3(CCOCC3)C2)c(C(=O)Nc2ccc(C(=O)N3C[C@H](C)c4cc(C(=O)Nc5c(C)cccc5F)sc4-c4ccccc43)cc2)c1 | 15 | 0.51 |  |
|  |  | Cc1cnc(N2CC3(CCOCC3)C2)c(C(=O)Nc2ccc(C(=O)N3c4ccccc4-c4sc(C(=O)Nc5c(F)cccc5F)cc4C[C@@H]3C)cc2)c1 | > 1360 | > 14 |  |
|  |  | Cc1cnc(N2CC3(CCOCC3)C2)c(C(=O)Nc2ccc(C(=O)N3C[C@@H](C)c4cc(C(=O)Nc5c(C)cccc5F)sc4-c4ccccc43)cc2)c1 | > 1370 | > 14 | 40 |
|  |  | Cc1cnc(N2CC3(CCOCC3)C2)c(C(=O)Nc2ccc(C(=O)N3c4ccccc4-c4sc(C(=O)Nc5c(F)cccc5F)cc4CC3C)cc2)c1 (racemic) | 13 | 0.45 |  |
|  |  | Cc1cnc(N2CC3(CCOCC3)C2)c(C(=O)Nc2ccc(C(=O)N3CCc4cc(C(=O)Nc5c(C)cccc5F)sc4-c4ccccc43)cc2)c1 [PC-786] | 7.2 | 0.32 |  |
|  |  | Cc1cnc(N2CC3(CCOCC3)C2)c(C(=O)Nc2ccc(C(=O)N3c4ccccc4-c4sc(C(=O)Nc5c(F)cccc5F)cc4C[C@H]3C)cc2)c1 | 9.2 | 0.18 |  |
